Experimental data as given in ChEMBL document CHEMBL1150363, “Synthesis, ligand-receptor modeling studies and pharmacological evaluation of novel 4-modified-2-aryl-1,2,4-triazolo[4,3-a]quinoxalin-1-one derivatives as potent and selective human A3 adenosine receptor antagonists” (Bioorg Med Chem, 2008).
pKi: −log10 of the molar value.

Key:
Adenosine receptor A1 [1] = molecular target: T1, Adenosine receptor A1 (Bos taurus, UniProt P28190); assay: Displacement of [3H]DPCPX from adenosine A1 receptor in bovine brain membrane
T1 sequence (P28190 whole entry): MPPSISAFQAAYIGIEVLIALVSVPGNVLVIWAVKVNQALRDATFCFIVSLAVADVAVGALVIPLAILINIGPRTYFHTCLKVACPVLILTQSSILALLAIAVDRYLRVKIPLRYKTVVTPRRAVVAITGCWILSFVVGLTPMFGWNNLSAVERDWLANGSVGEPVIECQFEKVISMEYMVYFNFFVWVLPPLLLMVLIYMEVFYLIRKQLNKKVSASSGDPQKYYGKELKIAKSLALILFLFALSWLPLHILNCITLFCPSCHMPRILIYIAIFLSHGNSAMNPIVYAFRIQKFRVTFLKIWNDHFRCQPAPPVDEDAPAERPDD

Adenosine receptor A3 = molecular target: T2, Adenosine receptor A3 (Homo sapiens, UniProt P0DMS8); assay: Displacement of [125I]AB-MECA from human cloned adenosine A3 receptor expressed in CHO cells; format: cell-based
T2 sequence (P0DMS8 whole entry): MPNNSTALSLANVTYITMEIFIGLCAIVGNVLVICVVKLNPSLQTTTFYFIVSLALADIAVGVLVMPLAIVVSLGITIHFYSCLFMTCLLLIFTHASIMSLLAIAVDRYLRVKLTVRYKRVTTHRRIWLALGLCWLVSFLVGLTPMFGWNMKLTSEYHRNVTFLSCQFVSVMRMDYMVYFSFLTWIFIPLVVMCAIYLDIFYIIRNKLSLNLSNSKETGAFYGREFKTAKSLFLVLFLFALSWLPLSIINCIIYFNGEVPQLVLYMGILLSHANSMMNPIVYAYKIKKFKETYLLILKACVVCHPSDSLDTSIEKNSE
In short: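 CHO cells stably expressing hA3. IC50 by non-linear regression over five displacer concentrations in triplicate, converted to Ki by Cheng-Prusoff. Ki values are means of four assays.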

Bos taurus = species: Bos taurus; assay: Displacement of [3H]CGS21680 from adenosine A2A receptor in bovine brain membrane at 10 uM; format: cell membranes
In short: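 Bovine striatal membranes, [3H]CGS 21680 (Kd 14 nM). Five displacer concentrations in triplicate, non-linear regression IC50, Cheng-Prusoff Ki, four assays. Single-point data are % inhibition at 10 µM.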

[2] = molecular target: T3, Adenosine receptor A1 (Bos taurus) (UniProt P28190); assay: Displacement of [125I]DPCPX from adenosine A1 receptor in bovine brain membrane at 10 uM; format: cell membranes; conditions: in the assay text read “[3H]DPCPX” for “[125I]DPCPX”
T3 sequence (whole entry): T1 sequence (P28190 whole entry)
In short: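 Bovine cerebral cortical membranes, [3H]DPCPX (Kd 0.3 nM). IC50 from five displacer concentrations in triplicate, Ki by Cheng-Prusoff, means of four assays. Single-point data are % inhibition of specific binding at 10 µM.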

[3] = Displacement of [3H]CGS21680 from adenosine A2A receptor in bovine brain membrane; format: cell membranes, Bos taurus
Adenosine receptor A2a [4] = molecular target: T4, Adenosine receptor A2a (Homo sapiens, UniProt P29274); assay: Displacement of [125I]NECA from human adenosine A2A receptor expressed in CHO cells at 10uM; format: cell-based; conditions: in the assay text read “[3H]NECA” for “[125I]NECA”
T4 sequence (P29274 whole entry): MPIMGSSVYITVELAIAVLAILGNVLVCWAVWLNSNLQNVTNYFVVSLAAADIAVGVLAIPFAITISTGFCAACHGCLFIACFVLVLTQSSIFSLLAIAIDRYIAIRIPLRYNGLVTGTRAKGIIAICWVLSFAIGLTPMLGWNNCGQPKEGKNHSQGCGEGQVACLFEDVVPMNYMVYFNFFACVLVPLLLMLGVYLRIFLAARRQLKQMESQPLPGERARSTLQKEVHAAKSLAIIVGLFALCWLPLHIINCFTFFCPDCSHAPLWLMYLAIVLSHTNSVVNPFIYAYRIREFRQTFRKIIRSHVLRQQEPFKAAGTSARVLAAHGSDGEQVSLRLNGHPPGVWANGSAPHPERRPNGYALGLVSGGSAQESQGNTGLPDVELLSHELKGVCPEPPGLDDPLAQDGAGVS
In short: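 hA2A stably expressed in CHO cells. Radioligand [3H]NECA (Kd 30 nM). Percentage inhibition of specific binding measured at 10 µM.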

[5] = molecular target: T5, Adenosine receptor A1 (Homo sapiens) (UniProt P30542); assay: Displacement of [3H]DPCPX from human cloned adenosine A1 receptor expressed in CHO cells at 10 uM
T5 sequence (whole entry): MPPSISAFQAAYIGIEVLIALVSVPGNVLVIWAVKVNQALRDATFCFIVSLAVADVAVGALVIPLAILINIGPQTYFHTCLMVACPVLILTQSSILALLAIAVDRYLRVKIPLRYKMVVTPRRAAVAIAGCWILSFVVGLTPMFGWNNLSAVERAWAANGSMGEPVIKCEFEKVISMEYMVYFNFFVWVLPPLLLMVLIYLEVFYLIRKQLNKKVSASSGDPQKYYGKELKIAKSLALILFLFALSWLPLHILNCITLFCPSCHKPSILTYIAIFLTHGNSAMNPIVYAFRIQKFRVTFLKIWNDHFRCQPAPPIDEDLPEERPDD

Adenosine receptor A1 [6] = molecular target: T6, Adenosine receptor A1 (Homo sapiens, UniProt P30542); assay: Displacement of [3H]DPCPX from human cloned adenosine A1 receptor expressed in CHO cells
T6 sequence (P30542 whole entry): T5 sequence (whole entry)

Adenosine receptor A2a [7] = molecular target: T4, Adenosine receptor A2a; assay: Displacement of [3H]NECA from human cloned adenosine A2A receptor expressed in CHO cells
[8] = molecular target: T7, Adenosine receptor A3 (Homo sapiens) (UniProt P0DMS8); assay: Displacement of [125I]AB-MECA from human cloned adenosine A3 receptor expressed in CHO cells at 1 uM; format: cell-based
T7 sequence (whole entry): T2 sequence (P0DMS8 whole entry)
In short: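 CHO cells stably expressing hA3. Displacement of [125I]AB-MECA (Kd 1.4 nM). IC50 by non-linear regression over five displacer concentrations in triplicate, converted to Ki by Cheng-Prusoff. Ki values are means of four assays. Single-point data are % inhibition of specific binding at 1 µM.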

Row | pKi (Adenosine receptor A1 [1]) | pKi (Adenosine receptor A3) | Activity (Bos taurus) | Activity [2] | pKi [3] | Activity (Adenosine receptor A2a [4]) | Activity [5] | pKi (Adenosine receptor A1 [6]) | pKi (Adenosine receptor A2a [7]) | Activity [8] | Structure (SMILES)
1 | 6.79 | 5.85 | 32% |  |  |  |  |  |  |  | CS(=O)(=O)Nc1nc2ccccc2n2c(=O)n(-c3ccccc3)nc12
2 |  | 6.41 | 17% | 6.2% |  |  |  |  |  |  | COc1ccc(-n2nc3c(N(S(C)(=O)=O)S(C)(=O)=O)nc4ccccc4n3c2=O)cc1
3 | 6.44 | 6.02 |  |  | 5.74 |  |  |  |  |  | O=C(Nc1cccc(I)c1)Nc1nc2ccccc2n2c(=O)n(-c3ccccc3)nc12
4 |  | 8.19 | 41% | 53% |  | 4% | 54% |  |  |  | COc1ccc(-n2nc3c(OCc4ccccc4)nc4ccccc4n3c2=O)cc1
5 | 7.26 | 7.68 | 19% |  |  | 10% | 46% |  |  |  | O=c1n(-c2ccccc2)nc2c(OCc3ccccc3)nc3ccccc3n12
6 | 7.68 | 7.19 | 12% |  |  | 23% |  | 5.38 |  |  | COc1ccc(-n2nc3c(NC(=O)NCc4ccccc4)nc4ccccc4n3c2=O)cc1
7 | 6.80 | 7.49 | 35% |  |  | 27% | 0% |  |  |  | O=c1n(-c2ccccc2)nc2c(NS(=O)(=O)c3ccccc3)nc3ccccc3n12
8 |  |  | 53% |  |  |  |  |  |  |  | O=C(Nc1nc2ccccc2n2c(=O)n(-c3ccccc3)nc12)c1ccccc1
9 | 7.00 | 5.89 |  |  | 6.42 |  |  |  |  |  | O=C(NC(=O)c1ccccc1)Nc1nc2ccccc2n2c(=O)n(-c3ccccc3)nc12
10 | 7.24 | 8.21 |  |  | 6.09 |  |  | 5.62 | 6.73 |  | O=C(Nc1nc2ccccc2n2c(=O)n(-c3ccccc3)nc12)c1ccncc1
11 | 8.39 | 7.08 |  |  | 6.76 |  |  | 7.91 | 6.80 |  | O=C(NCc1ccccc1)Nc1nc2ccccc2n2c(=O)n(-c3ccccc3)nc12
12 |  | 6.31 | 0% | 6% |  |  |  |  |  |  | COc1ccc(-n2nc3c(NS(C)(=O)=O)nc4ccccc4n3c2=O)cc1
13 | 6.97 |  | 36% |  |  |  |  |  |  | 41% | COC(=O)c1ccc(C(=O)Nc2nc3ccccc3n3c(=O)n(-c4ccccc4)nc23)cc1
14 |  | 5.86 | 41% | 30.5% |  |  |  |  |  |  | COC(=O)c1ccc(C(=O)Nc2nc3ccccc3n3c(=O)n(-c4ccc(OC)cc4)nc23)cc1
15 | 5.55 |  | 25% |  |  |  |  |  |  | 37% | CS(=O)(=O)Nc1nc2c([N+](=O)[O-])cccc2n2c(=O)n(-c3ccccc3)nc12
16 | 8.34 | 7.20 | 46.5% |  |  | 20% | 4% |  |  |  | O=C(NCc1ccccc1)Nc1nc2c([N+](=O)[O-])cccc2n2c(=O)n(-c3ccccc3)nc12
17 |  |  |  |  | 6.47 |  |  |  |  |  | CCCn1c(=O)c2[nH]c(C3CCCC3)nc2n(CCC)c1=O [1,3-DIPROPYL-8-CYCLOPENTYLXANTHINE [DPCPX]]
18 | 6.33 |  | 35% |  |  |  |  |  |  | 36% | O=C(Nc1nc2ccccc2n2c(=O)n(-c3ccccc3)nc12)c1cccc(I)c1
19 | 5.33 | 8.66 | 16% |  |  | 23% |  | 5.57 |  |  | COc1ccc(-n2nc3c(NS(=O)(=O)c4ccccc4)nc4ccccc4n3c2=O)cc1
20 |  |  | 22% | 37.5% |  |  |  |  |  | 0% | O=C(Nc1nc2c([N+](=O)[O-])cccc2n2c(=O)n(-c3ccccc3)nc12)c1ccncc1
21 | 6.63 | 7.17 | 44% |  |  |  |  | 6.11 | 6.40 |  | COc1ccc(-n2nc3c(NC(=O)c4ccncc4)nc4ccccc4n3c2=O)cc1
22 | 6.68 | 7.00 | 25% |  |  |  |  |  |  |  | O=c1n(-c2ccccc2)nc2c(NS(=O)(=O)c3ccccc3)nc3c([N+](=O)[O-])cccc3n12
